# Results taken from ChEMBL document CHEMBL5724801, “EUbOPEN Chemogenomics Library - Multiplex” (2024).
# Values joined by “and” are separate entries in the source; they are usually repeats but may differ in a detail not shown here. Equal entries are not always repeated.
# How the values were obtained:
# Type in all cases: toxicity, cell-based
# [1] = test system: HEK-293T; assay: Multiplex assay against HEK293T; details: human
# Outline: (§1)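 Values for tubulin, mitochondrial-mass and membrane-permeability phenotypes are per cents of cells with healthy nuclei. These cells were identified by CellPathfinder machine-learning gating of live cells that had been stained at seeding with Hoechst33342, BioTracker Green Microtubule Cytoskeleton Dye, MitoTracker Red and Annexin V Alexa Fluor 680 and imaged on a CQ1 microscope at 37°C and 5% CO2 after compound addition. The gating first set Hoechst high-intensity objects apart from normal cells, then split normal cells into healthy, pyknosed or fragmented nuclei, and pyknosed cells into mitotic or apoptotic.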
# [2] = test system: U2OS; assay: Multiplex assay against U2OS; details: human; outline: as §1
# [3] = test system: Fibroblast; assay: Multiplex assay against human fibroblast; outline: as §1
# [4] = 12 h, 1 µM, compound concentration 1 uM
# [5] = 12 h, 10 µM, compound concentration 10 uM
# [6] = 24 h, 1 µM, compound concentration 1 uM
# [7] = 24 h, 10 µM, compound concentration 10 uM
# [8] = 48 h, 1 µM, compound concentration 1 uM
# [9] = 48 h, 10 µM, compound concentration 10 uM
smiles,measurement,setting,value
COc1cc(C(=O)N(CCCc2ccccc2)Cc2ccc(CC(=O)O)cc2)cc(OC)c1C,Population Apoptotic (%),[1]; [4],45% and 44%
same,Population Fragmented Nuclei (%),[1]; [4],7% and 6%
same,Population Healthy Nuclei (%),[1]; [4],82% and 84%
same,Population Hoechst High Intensity Objects (%),[1]; [4],5% and 4%
same,Population Membrane Permeable-Phenotype (%),[1]; [4],0%
same,Population Mitochondria Different-Phenotype (%),[1]; [4],47% and 50%
same,Population Mitotic Cells (%),[1]; [4],55%
same,Population Normal (%),[1]; [4],94% and 95%
same,Population Pyknosed Nuclei (%),[1]; [4],10% and 9%
same,Population Tubulin-Different-Phenotype (%),[1]; [4],31% and 19%
same,Total Cell Count,[1]; [4],395 and 410
same,Population Apoptotic (%),[1]; [5],30% and 47%
same,Population Fragmented Nuclei (%),[1]; [5],6% and 4%
same,Population Healthy Nuclei (%),[1]; [5],77% and 82%
same,Population Hoechst High Intensity Objects (%),[1]; [5],8% and 6%
same,Population Membrane Permeable-Phenotype (%),[1]; [5],1% and 0%
same,Population Mitochondria Different-Phenotype (%),[1]; [5],46% and 67%
same,Population Mitotic Cells (%),[1]; [5],70% and 52%
same,Population Normal (%),[1]; [5],91% and 93%
same,Population Pyknosed Nuclei (%),[1]; [5],15% and 13%
same,Population Tubulin-Different-Phenotype (%),[1]; [5],52% and 44%
same,Total Cell Count,[1]; [5],431 and 438
same,Population Apoptotic (%),[1]; [6],32% and 48%
same,Population Fragmented Nuclei (%),[1]; [6],7%
same,Population Healthy Nuclei (%),[1]; [6],78% and 82%
same,Population Hoechst High Intensity Objects (%),[1]; [6],5% and 3%
same,Population Membrane Permeable-Phenotype (%),[1]; [6],0%
same,Population Mitochondria Different-Phenotype (%),[1]; [6],27% and 26%
same,Population Mitotic Cells (%),[1]; [6],67% and 51%
same,Population Normal (%),[1]; [6],94% and 96%
same,Population Pyknosed Nuclei (%),[1]; [6],14% and 9%
same,Population Tubulin-Different-Phenotype (%),[1]; [6],15% and 10%
same,Total Cell Count,[1]; [6],483 and 507
same,Population Apoptotic (%),[1]; [7],34% and 42%
same,Population Fragmented Nuclei (%),[1]; [7],7%
same,Population Healthy Nuclei (%),[1]; [7],80% and 79%
same,Population Hoechst High Intensity Objects (%),[1]; [7],7% and 6%
same,Population Membrane Permeable-Phenotype (%),[1]; [7],0%
same,Population Mitochondria Different-Phenotype (%),[1]; [7],39% and 50%
same,Population Mitotic Cells (%),[1]; [7],65% and 57%
same,Population Normal (%),[1]; [7],92% and 93%
same,Population Pyknosed Nuclei (%),[1]; [7],12%
same,Population Tubulin-Different-Phenotype (%),[1]; [7],43% and 38%
same,Total Cell Count,[1]; [7],549 and 526
same,Population Apoptotic (%),[1]; [8],30% and 26%
same,Population Fragmented Nuclei (%),[1]; [8],12% and 9%
same,Population Healthy Nuclei (%),[1]; [8],77% and 83%
same,Population Hoechst High Intensity Objects (%),[1]; [8],1% and 3%
same,Population Membrane Permeable-Phenotype (%),[1]; [8],1%
same,Population Mitochondria Different-Phenotype (%),[1]; [8],16% and 17%
same,Population Mitotic Cells (%),[1]; [8],69% and 73%
same,Population Normal (%),[1]; [8],98% and 96%
same,Population Pyknosed Nuclei (%),[1]; [8],9% and 7%
same,Population Tubulin-Different-Phenotype (%),[1]; [8],11% and 9%
same,Total Cell Count,[1]; [8],812 and 753
same,Population Apoptotic (%),[1]; [9],32% and 33%
same,Population Fragmented Nuclei (%),[1]; [9],12% and 15%
same,Population Healthy Nuclei (%),[1]; [9],76% and 75%
same,Population Hoechst High Intensity Objects (%),[1]; [9],4% and 8%
same,Population Membrane Permeable-Phenotype (%),[1]; [9],1%
same,Population Mitochondria Different-Phenotype (%),[1]; [9],29% and 37%
same,Population Mitotic Cells (%),[1]; [9],67% and 66%
same,Population Normal (%),[1]; [9],95% and 91%
same,Population Pyknosed Nuclei (%),[1]; [9],11% and 9%
same,Population Tubulin-Different-Phenotype (%),[1]; [9],29% and 34%
same,Total Cell Count,[1]; [9],729 and 632
same,Population Apoptotic (%),[2]; [4],95% and 70%
same,Population Fragmented Nuclei (%),[2]; [4],29% and 23%
same,Population Healthy Nuclei (%),[2]; [4],60% and 65%
same,Population Hoechst High Intensity Objects (%),[2]; [4],4%
same,Population Membrane Permeable-Phenotype (%),[2]; [4],7% and 8%
same,Population Mitochondria Different-Phenotype (%),[2]; [4],4% and 1%
same,Population Normal (%),[2]; [4],95%
same,Population Pyknosed Nuclei (%),[2]; [4],10% and 11%
same,Population Tubulin-Different-Phenotype (%),[2]; [4],4% and 1%
same,Total Cell Count,[2]; [4],228 and 93
same,Population Apoptotic (%),[2]; [5],82% and 100%
same,Population Fragmented Nuclei (%),[2]; [5],22% and 15%
same,Population Healthy Nuclei (%),[2]; [5],71% and 79%
same,Population Hoechst High Intensity Objects (%),[2]; [5],0% and 1%
same,Population Membrane Permeable-Phenotype (%),[2]; [5],5% and 2%
same,Population Mitochondria Different-Phenotype (%),[2]; [5],0% and 3%
same,Population Mitotic Cells (%),[2]; [5],17% and 0%
same,Population Normal (%),[2]; [5],99% and 98%
same,Population Pyknosed Nuclei (%),[2]; [5],6% and 4%
same,Population Tubulin-Different-Phenotype (%),[2]; [5],2% and 4%
same,Total Cell Count,[2]; [5],262 and 171
same,Population Apoptotic (%),[2]; [6],84% and 73%
same,Population Fragmented Nuclei (%),[2]; [6],29% and 22%
same,Population Healthy Nuclei (%),[2]; [6],61% and 64%
same,Population Hoechst High Intensity Objects (%),[2]; [6],2% and 4%
same,Population Membrane Permeable-Phenotype (%),[2]; [6],7% and 2%
same,Population Mitochondria Different-Phenotype (%),[2]; [6],6% and 2%
same,Population Mitotic Cells (%),[2]; [6],15% and 26%
same,Population Normal (%),[2]; [6],97% and 95%
same,Population Pyknosed Nuclei (%),[2]; [6],9% and 13%
same,Population Tubulin-Different-Phenotype (%),[2]; [6],4% and 0%
same,Total Cell Count,[2]; [6],288 and 120
same,Population Apoptotic (%),[2]; [7],94% and 84%
same,Population Fragmented Nuclei (%),[2]; [7],18% and 12%
same,Population Healthy Nuclei (%),[2]; [7],76% and 80%
same,Population Hoechst High Intensity Objects (%),[2]; [7],0% and 2%
same,Population Membrane Permeable-Phenotype (%),[2]; [7],7%
same,Population Mitochondria Different-Phenotype (%),[2]; [7],2% and 5%
same,Population Mitotic Cells (%),[2]; [7],5% and 15%
same,Population Normal (%),[2]; [7],99% and 97%
same,Population Pyknosed Nuclei (%),[2]; [7],5% and 6%
same,Population Tubulin-Different-Phenotype (%),[2]; [7],3% and 5%
same,Total Cell Count,[2]; [7],318 and 192
same,Population Apoptotic (%),[2]; [8],86% and 78%
same,Population Fragmented Nuclei (%),[2]; [8],23% and 22%
same,Population Healthy Nuclei (%),[2]; [8],69% and 64%
same,Population Hoechst High Intensity Objects (%),[2]; [8],3% and 6%
same,Population Membrane Permeable-Phenotype (%),[2]; [8],5% and 7%
same,Population Mitochondria Different-Phenotype (%),[2]; [8],2% and 5%
same,Population Mitotic Cells (%),[2]; [8],13% and 21%
same,Population Normal (%),[2]; [8],96% and 93%
same,Population Pyknosed Nuclei (%),[2]; [8],7% and 12%
same,Population Tubulin-Different-Phenotype (%),[2]; [8],4% and 6%
same,Total Cell Count,[2]; [8],408 and 159
same,Population Apoptotic (%),[2]; [9],93% and 94%
same,Population Fragmented Nuclei (%),[2]; [9],18% and 15%
same,Population Healthy Nuclei (%),[2]; [9],75% and 71%
same,Population Hoechst High Intensity Objects (%),[2]; [9],1% and 3%
same,Population Membrane Permeable-Phenotype (%),[2]; [9],4% and 8%
same,Population Mitochondria Different-Phenotype (%),[2]; [9],2% and 1%
same,Population Mitotic Cells (%),[2]; [9],6% and 5%
same,Population Normal (%),[2]; [9],98% and 96%
same,Population Pyknosed Nuclei (%),[2]; [9],6% and 13%
same,Population Tubulin-Different-Phenotype (%),[2]; [9],2% and 4%
same,Total Cell Count,[2]; [9],504 and 280
same,Population Apoptotic (%),[3]; [4],63% and 42%
same,Population Fragmented Nuclei (%),[3]; [4],14% and 37%
same,Population Healthy Nuclei (%),[3]; [4],73% and 45%
same,Population Hoechst High Intensity Objects (%),[3]; [4],2% and 4%
same,Population Membrane Permeable-Phenotype (%),[3]; [4],0% and 11%
same,Population Mitochondria Different-Phenotype (%),[3]; [4],0% and 5%
same,Population Mitotic Cells (%),[3]; [4],36% and 57%
same,Population Normal (%),[3]; [4],97% and 95%
same,Population Pyknosed Nuclei (%),[3]; [4],12% and 16%
same,Population Tubulin-Different-Phenotype (%),[3]; [4],15% and 36%
same,Total Cell Count,[3]; [4],160 and 176
same,Population Apoptotic (%),[3]; [5],41% and 45%
same,Population Fragmented Nuclei (%),[3]; [5],16% and 25%
same,Population Healthy Nuclei (%),[3]; [5],70% and 61%
same,Population Hoechst High Intensity Objects (%),[3]; [5],2% and 4%
same,Population Membrane Permeable-Phenotype (%),[3]; [5],0% and 7%
same,Population Mitochondria Different-Phenotype (%),[3]; [5],5% and 4%
same,Population Mitotic Cells (%),[3]; [5],58% and 54%
same,Population Normal (%),[3]; [5],97% and 95%
same,Population Pyknosed Nuclei (%),[3]; [5],12% and 13%
same,Population Tubulin-Different-Phenotype (%),[3]; [5],28% and 47%
same,Total Cell Count,[3]; [5],197 and 181
same,Population Apoptotic (%),[3]; [6],68% and 52%
same,Population Healthy Nuclei (%),[3]; [6],77% and 41%
same,Population Hoechst High Intensity Objects (%),[3]; [6],1% and 4%
same,Population Membrane Permeable-Phenotype (%),[3]; [6],0% and 1%
same,Population Mitochondria Different-Phenotype (%),[3]; [6],0% and 6%
same,Population Mitotic Cells (%),[3]; [6],31% and 48%
same,Population Normal (%),[3]; [6],98% and 95%
same,Population Pyknosed Nuclei (%),[3]; [6],10% and 13%
same,Population Tubulin-Different-Phenotype (%),[3]; [6],13% and 28%
same,Total Cell Count,[3]; [6],156 and 189
same,Population Apoptotic (%),[3]; [7],55% and 40%
same,Population Fragmented Nuclei (%),[3]; [7],12% and 25%
same,Population Healthy Nuclei (%),[3]; [7],76% and 61%
same,Population Hoechst High Intensity Objects (%),[3]; [7],1% and 4%
same,Population Membrane Permeable-Phenotype (%),[3]; [7],1% and 5%
same,Population Mitochondria Different-Phenotype (%),[3]; [7],6% and 0%
same,Population Mitotic Cells (%),[3]; [7],45% and 59%
same,Population Normal (%),[3]; [7],98% and 96%
same,Population Pyknosed Nuclei (%),[3]; [7],10% and 13%
same,Population Tubulin-Different-Phenotype (%),[3]; [7],25% and 41%
same,Total Cell Count,[3]; [7],192 and 175
same,Population Apoptotic (%),[3]; [8],90% and 52%
same,Population Fragmented Nuclei (%),[3]; [8],21% and 50%
same,Population Healthy Nuclei (%),[3]; [8],72% and 41%
same,Population Hoechst High Intensity Objects (%),[3]; [8],1% and 2%
same,Population Membrane Permeable-Phenotype (%),[3]; [8],0% and 3%
same,Population Mitochondria Different-Phenotype (%),[3]; [8],0% and 9%
same,Population Normal (%),[3]; [8],98% and 97%
same,Population Pyknosed Nuclei (%),[3]; [8],6% and 8%
same,Population Tubulin-Different-Phenotype (%),[3]; [8],17% and 40%
same,Total Cell Count,[3]; [8],168 and 211
same,Population Apoptotic (%),[3]; [9],77% and 58%
same,Population Fragmented Nuclei (%),[3]; [9],25% and 38%
same,Population Healthy Nuclei (%),[3]; [9],65% and 54%
same,Population Hoechst High Intensity Objects (%),[3]; [9],2% and 5%
same,Population Membrane Permeable-Phenotype (%),[3]; [9],1% and 5%
same,Population Mitochondria Different-Phenotype (%),[3]; [9],5% and 3%
same,Population Mitotic Cells (%),[3]; [9],22% and 41%
same,Population Normal (%),[3]; [9],97% and 94%
same,Population Pyknosed Nuclei (%),[3]; [9],9% and 6%
same,Population Tubulin-Different-Phenotype (%),[3]; [9],32% and 46%
same,Total Cell Count,[3]; [9],195 and 187
